Experimental data: ChEMBL document CHEMBL4373749, “Design and Catalyzed Activation of Tak-242 Prodrugs for Localized Inhibition of TLR4-Induced Inflammation” (ACS Med Chem Lett, 2020)

Legend:
Toll-like receptor 4 [1] = biological target: T1, Toll-like receptor 4 (Homo sapiens, UniProt O00206); assay: Inhibition of human TLR4 expressed in HEK-Blue cells assessed as decrease in LPS-induced TLR4 response incubated for 1 hr followed by LPS stimulation and further incubated for 22 hrs by cell based reporter assay
Toll-like receptor 4 [2] = biological target: T1, Toll-like receptor 4; assay: Inhibition of human TLR4 expressed in HEK-Blue cells assessed as decrease in LPS-induced TLR4 response at 15 uM incubated for 1 hr followed by LPS stimulation and further incubated for 22 hrs by cell based reporter assay
Procedure, shortened: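 HEK TLR4 reporter cells exposed to compound across a concentration range, then stimulated with LPS. Read-out is optical density at 650 nm. Complete suppression was defined as the OD650 of cells given racemic reference inhibitor at 15 μM. IC50 values were derived from the concentration-response data.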

[3] = Stability of compound in phosphate buffered saline containing 5% DMSO at 0.01 mg/ml at pH 7.4 by HPLC analysis; assay type: physicochemical; settings: buffer
Procedure, shortened: (§1)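 Incubation at 37 °C in phosphate buffered saline, pH 7.4, containing 5% DMSO. Aqueous stability was followed over time.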

[4] = Stability of compound in phosphate buffered saline containing 5% DMSO assessed as compound remaining at 0.01 mg/ml at pH 7.4 measured after 1 day by HPLC analysis; assay type: physicochemical; settings: read-out: Stability; procedure, shortened: as §1
[5] = biological target: T2, Oxygen-insensitive NAD(P)H nitroreductase (Escherichia coli K-12, UniProt P38489); assay: Prodrug conversion in PBS containing 5% DMSO assessed as Escherichia coli nitroreductase-mediated activation by measuring increased consumption of prodrug at 0.01 mg/ml at pH 7.4 in presence of […] by HPLC analysis; settings: isolated protein
T2 sequence (P38489 whole entry): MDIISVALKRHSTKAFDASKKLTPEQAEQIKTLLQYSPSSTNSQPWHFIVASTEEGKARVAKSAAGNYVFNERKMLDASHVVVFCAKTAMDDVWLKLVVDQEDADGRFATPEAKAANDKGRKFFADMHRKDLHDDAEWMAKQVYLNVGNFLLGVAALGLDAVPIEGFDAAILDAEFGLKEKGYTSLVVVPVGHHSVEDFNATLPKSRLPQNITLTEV
Procedure, shortened: (§2)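 Nitroreductase from E. coli (2 units/mL) with NADPH (1 mg/mL) in PBS, pH 7.4, containing 5% DMSO. The reaction was monitored by HPLC.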

[6] = biological target: T2, Oxygen-insensitive NAD(P)H nitroreductase; assay: Prodrug conversion in PBS containing 5% DMSO assessed as Escherichia coli nitroreductase-mediated activation by measuring release of ethyl (6R)-6-[(2-chloro-4-fluorophenyl)sulfamoyl]cyclohexene-1-carboxylate parent drug at 0.01 mg/ml at pH 7.4 in presence of […] by HPLC analysis; settings: isolated protein; procedure, shortened: as §2
[7] = biological target: T2, Oxygen-insensitive NAD(P)H nitroreductase; assay: Prodrug conversion in PBS containing 5% DMSO assessed as Escherichia coli nitroreductase-mediated activation by measuring reduced amine intermediate metabolite formation at 0.01 mg/ml at pH 7.4 in presence of […] by HPLC analysis; assay type: ADME; settings: isolated protein; procedure, shortened: as §2

T1 sequence (O00206 whole entry): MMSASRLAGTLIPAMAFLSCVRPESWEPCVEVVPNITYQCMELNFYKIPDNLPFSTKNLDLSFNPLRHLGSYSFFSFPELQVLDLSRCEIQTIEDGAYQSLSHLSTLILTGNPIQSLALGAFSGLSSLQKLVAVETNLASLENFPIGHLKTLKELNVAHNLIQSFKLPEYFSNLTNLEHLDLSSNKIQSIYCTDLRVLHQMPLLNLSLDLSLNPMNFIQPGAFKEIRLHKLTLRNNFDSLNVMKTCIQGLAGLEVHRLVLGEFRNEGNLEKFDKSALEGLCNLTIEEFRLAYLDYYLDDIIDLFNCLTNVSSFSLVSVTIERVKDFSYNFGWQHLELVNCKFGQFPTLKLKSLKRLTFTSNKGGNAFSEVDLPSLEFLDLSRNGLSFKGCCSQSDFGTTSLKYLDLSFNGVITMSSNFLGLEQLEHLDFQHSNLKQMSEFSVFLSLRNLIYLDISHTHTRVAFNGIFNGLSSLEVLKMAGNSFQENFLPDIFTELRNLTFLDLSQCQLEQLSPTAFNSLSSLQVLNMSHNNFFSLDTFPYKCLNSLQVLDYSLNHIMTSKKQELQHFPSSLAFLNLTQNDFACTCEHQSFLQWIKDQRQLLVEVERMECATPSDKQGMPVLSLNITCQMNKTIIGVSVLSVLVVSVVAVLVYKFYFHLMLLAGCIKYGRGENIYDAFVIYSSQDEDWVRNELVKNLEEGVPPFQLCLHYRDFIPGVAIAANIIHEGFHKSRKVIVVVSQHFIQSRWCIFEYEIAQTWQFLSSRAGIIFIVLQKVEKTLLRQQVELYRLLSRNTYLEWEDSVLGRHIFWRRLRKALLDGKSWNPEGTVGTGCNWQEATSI

Structure (SMILES)	IC50 (Toll-like receptor 4 [1])	inhibition (Toll-like receptor 4 [2])	Stability [3]	remaining at 24 h, 0.01 mg/ml [4]	Drug metabolism [5]	Drug metabolism [6]	Drug metabolism [7]
CCOC(=O)C1=CCCCC1S(=O)(=O)Nc1ccc(F)cc1Cl (racemic)	40 nM	100%	–	–	–	–	–
C#CCOC(=O)N(c1ccc(F)cc1Cl)S(=O)(=O)C1CCCC=C1C(=O)OCC (racemic)	–	–	Unstable	25%	–	–	–
CCOC(=O)C1=CCCCC1S(=O)(=O)N(C(=O)OCc1ccc([N+](=O)[O-])cc1)c1ccc(F)cc1Cl (racemic)	–	–	Unstable	85%	Metabolite_Detected	Metabolite_Detected	Metabolite_Notdetected

Now from value to molecule:

IC50 (Toll-like receptor 4 [1])	inhibition (Toll-like receptor 4 [2])	Stability [3]	remaining at 24 h, 0.01 mg/ml [4]	Drug metabolism [5]	Drug metabolism [6]	Drug metabolism [7]	Structure (SMILES)
–	–	Stable	–	–	–	–	C#CCN(c1ccc(F)cc1Cl)S(=O)(=O)C1CCCC=C1C(=O)OCC (racemic)
–	–	Stable	–	Metabolite_Detected	Metabolite_Detected	Metabolite_Detected	CCOC(=O)C1=CCCCC1S(=O)(=O)N(Cc1ccc([N+](=O)[O-])cc1)c1ccc(F)cc1Cl (racemic)
